Experimental data published in ChEMBL document CHEMBL4196136, “Chemical Constituents of Thai Citrus hystrix and Their Antiausterity Activity against the PANC-1 Human Pancreatic Cancer Cell Line” (J Nat Prod, 2018).
Activity calls are given as the source filed them. The calls are words filed in the database; no cut-off is given here.

Assays:
PANC-1 [1] = assay: Antiausteritic activity against human PANC1 cells in nutrient-deprived medium measured after 24 hrs by WST8 assay; assay type: functional
Outline: (§1)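 Cells kept in DMEM with 10% FBS at 37 °C, 5% CO2. Seeded at 1.5 × 10^4 cells/well in DMEM for 24 h, washed twice with PBS, then exposed 24 h to serially diluted samples in DMEM or nutrient-deprived medium (NDM). Viability by WST-8 (3 h, A450) from three-well means. PC50 is the concentration killing 50% of cells in NDM without toxicity in DMEM.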

PSN1 [2] = assay: Antiausteritic activity against human PSN1 cells in nutrient-deprived medium measured after 24 hrs by WST8 assay; assay type: functional; outline: as §1
MIA PaCa-2 [3] = assay: Antiausteritic activity against human MIAPaCa2 cells in nutrient-deprived medium measured after 24 hrs by WST8 assay; assay type: functional; outline: as §1
PSN1 [4] = assay: Cytotoxicity against human PSN1 cells in DMEM measured after 24 hrs by WST8 assay; assay type: cell-based; settings: psn1, 24 h; outline: as §1
MIA PaCa-2 [5] = assay: Cytotoxicity against human MIAPaCa2 cells in DMEM measured after 24 hrs by WST8 assay; assay type: cell-based; settings: mia paca-2, 24 h; outline: as §1
PANC-1 [6] = assay: Cytotoxicity against human PANC1 cells in DMEM measured after 24 hrs by WST8 assay; assay type: cell-based; settings: panc-1, 24 h; outline: as §1
PANC-1 [7] = assay: Antiausteritic activity against human PANC1 cells in nutrient deprived medium assessed as disintegration of cell organelles at 10 uM measured every 10 mins for 24 hrs by phase contrast microscopic method; assay type: functional, cell-based
Outline: (§2)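 PANC-1 (2 × 10^5) attached overnight in complete medium, washed twice with PBS, treated with 10 μM in NDM. Held in a stage-top incubator at 37 °C, 5% CO2. Phase-contrast images taken every 10 min for 24 h.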

PANC-1 [8] = assay: Inhibition of colony formation in human PANC1 cells in DMEM at 25 uM after 10 days by crystal violet staining based assay relative to control; assay type: functional; settings: PANC-1, 240 h
Outline: (§3)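 PANC-1 at 500 cells/well in DMEM, attached 24 h at 37 °C, 5% CO2. Treated with 12.5 or 25 μM in DMEM and grown 10 days. Cells washed with PBS, fixed with 4% formaldehyde, stained 15 min with crystal violet. Colony area measured; three replicates.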

Homo sapiens = species: Homo sapiens; assay: Inhibition of AKT/mTOR signaling in human PANC1 cells in nutrient deprived medium assessed as effect on mTOR phosphorylation up to 5 uM measured within 6 hrs by Western blot analysis; assay type: cell-based
Outline: (§4)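 PANC-1 cells treated in nutrient-deprived medium. Proteins resolved by SDS-PAGE and transferred to PVDF. Membranes blocked, washed in PBS with 0.1% Tween 20, and incubated overnight with primary antibodies against p-Akt, Akt, p-mTOR and mTOR. GAPDH served as loading control.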

PANC-1 [9] = assay: Inhibition of colony formation in human PANC1 cells in DMEM at 12.5 uM after 10 days by crystal violet staining based assay; assay type: functional, cell-based; outline: as §3
PANC-1 [10] = assay: Antiausteritic activity against human PANC1 cells in nutrient deprived medium assessed as cell shrinkage at 10 uM measured every 10 mins […] by phase contrast microscopic method; assay type: functional, cell-based; outline: as §2
PANC-1 [11] = assay: Antiausteritic activity against human PANC1 cells in nutrient deprived medium assessed as plasma blebbing at 10 uM measured every 10 mins […] by phase contrast microscopic method; assay type: functional, cell-based; outline: as §2
PANC-1 [12] = assay: Reduction in total AKT expression in human PANC1 cells in nutrient deprived medium at up to 5 uM measured within 6 hrs by Western blot analysis; assay type: functional, cell-based; outline: as §4
PANC-1 [13] = assay: Antimigratory activity in human PANC1 cells in DMEM assessed as cell migration at 10 uM after 24 hrs by wound healing assay (reference value: 95%); assay type: functional
PANC-1 [14] = assay: Antiausteritic activity against human PANC1 cells in nutrient deprived medium assessed as cell death at 25 uM after 24 hrs by ethidium bromide/acridine orange staining based microscopic method relative to control; assay type: functional
Outline: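 PANC-1 cells seeded at 2 × 10^5 per 30 mm dish, attached overnight, PBS-washed twice, then exposed to compound in nutrient-deprived medium (NDM) for 24 h in humidified CO2 incubator. Acridine orange/ethidium bromide double stain added 15 min in dark; fluorescence (red/green) and phase-contrast images taken at 20× objective; red-fluorescing, morphologically altered cells scored as dead.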

PANC-1 [15] = assay: Antiausteritic activity against human PANC1 cells in nutrient deprived medium assessed as induction of morphological changes at 6.25 to 25 uM after 24 hrs by ethidium bromide/acridine orange staining based microscopic method; assay type: functional, cell-based
Outline: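 PANC-1 (2 × 10^5) seeded in 30 mm dishes overnight, washed twice with PBS, treated in NDM for 24 h in humidified CO2 incubator. Acridine orange/ethidium bromide double stain, 15 min in the dark. Fluorescence (red/green) and phase-contrast imaging at 20× objective.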

PANC-1 [16] = assay: Antiausteritic activity against human PANC1 cells in nutrient deprived medium assessed as cell death at 10 uM measured every 10 mins for 24 hrs by phase contrast microscopic method; assay type: functional, cell-based; outline: as §2

| Structure (SMILES) | PC50 (PANC-1 [1]) [µM] | PC50 (PSN1 [2]) [µM] | PC50 (MIA PaCa-2 [3]) [µM] | Activity (PSN1 [4]) | Activity (MIA PaCa-2 [5]) | Activity (PANC-1 [6]) | Activity (PANC-1 [1]) | Activity (PSN1 [2]) | Activity (PANC-1 [7]) | inhibition at 25 µM (PANC-1 [8]) [%] | inhibition (Homo sapiens) | inhibition (PANC-1 [9]) | Activity (PANC-1 [10]) | Activity (PANC-1 [11]) | Activity (MIA PaCa-2 [3]) | Activity (PANC-1 [12]) | Activity (PANC-1 [13]) [%] | Activity (PANC-1 [14]) [%] | Activity (PANC-1 [15]) | Activity (PANC-1 [16]) |
| --- | --- | --- | --- | --- | --- | --- | --- | --- | --- | --- | --- | --- | --- | --- | --- | --- | --- | --- | --- | --- |
| COc1cc(C[C@H]2C(=O)OC[C@@H]2Cc2ccc(OC)c(OC)c2)ccc1O [ARCTIGENIN] | 0.7 | 0.7 | 1.9 |  |  |  |  |  |  |  |  |  |  |  |  |  |  |  |  |  |
| C=C(C)[C@@H](O)COc1c2ccoc2cc2oc(=O)ccc12 | 86.6 | >100 | >100 | Non-Toxic | Non-Toxic | Non-Toxic |  |  |  |  |  |  |  |  |  |  |  |  |  |  |
| COC(C)(C)[C@H](O)CC/C(C)=C/COc1c2ccoc2cc2oc(=O)ccc12 | 37.8 | 37.8 | 37.1 | Non-Toxic | Non-Toxic | Non-Toxic |  |  |  |  |  |  |  |  |  |  |  |  |  |  |
| CO[C@@H](COc1c2ccoc2cc2oc(=O)ccc12)C(C)(C)O | 18.8 | 40.6 | 51.1 | Non-Toxic | Non-Toxic | Non-Toxic |  |  |  |  |  |  |  |  |  |  |  |  |  |  |
| CC(C)(O)[C@H](O)COc1c2ccoc2cc2oc(=O)ccc12 [OXYPEUCEDANIN HYDRATE] | 41.2 | 89.7 | 79.4 | Non-Toxic | Non-Toxic | Non-Toxic |  |  |  |  |  |  |  |  |  |  |  |  |  |  |
| O=c1ccc2ccc(O)cc2o1 [UMBELLIFERONE] | >100 | >100 | >100 | Non-Toxic | Non-Toxic | Non-Toxic |  |  |  |  |  |  |  |  |  |  |  |  |  |  |
| CC1(C)O[C@H]1COc1c2ccoc2cc2oc(=O)ccc12 [OXYPEUCEDANIN] | 76.5 | 74.6 | 38 | Non-Toxic | Non-Toxic | Non-Toxic |  |  |  |  |  |  |  |  |  |  |  |  |  |  |
| CC(C)=CCOc1c2ccoc2cc2oc(=O)ccc12 [ISOIMPERATORIN] | 41.2 | 41.7 | 37.2 | Non-Toxic | Non-Toxic | Non-Toxic |  |  |  |  |  |  |  |  |  |  |  |  |  |  |
| C/C(=C\COc1c2ccoc2cc2oc(=O)ccc12)CC[C@@H](O)C(C)(C)O | 76.5 | 76.1 | 49.4 | Non-Toxic | Non-Toxic | Non-Toxic |  |  |  |  |  |  |  |  |  |  |  |  |  |  |
| CC(C)=CCC/C(C)=C/COc1c2ccoc2cc2oc(=O)ccc12 [BERGAMOTTIN] | 4.6 | 9.4 | 2.2 | Non-Toxic | Non-Toxic | Non-Toxic | Dose-dependent effect | Dose-dependent effect | Active | 100 | Active | Active | Active | Active | Dose-dependent effect | Active | 30 | 100 | Active | Active |
| COC(C)(C)[C@H](O)COc1c2ccoc2cc2oc(=O)ccc12 | 89.6 | 89.7 | 87 | Non-Toxic | Non-Toxic | Non-Toxic |  |  |  |  |  |  |  |  |  |  |  |  |  |  |
